# APJ agonist: agonists of human apelin receptor APJ, primary screen, CHO-K1 cells, PathHunter beta-arrestin, luminescence; AID 2520, 2010; activation, % at 20 µM; P35414; 330,000 compounds, 0.11% hits; 0% DMSO wells, 100% apelin;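 active means activation more than six SD over the plate average, tested at 20 µM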;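 further: 0% = DMSO alone and 100% = apelin-13 at 10 nM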
#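 Test system: CHO-K1 APJ beta-arrestin complementation cell line | Compound: Single test compound dose, 20 µM final, 1% DMSO | Incubation: Compound 90 min 25 °C, reagent 1 h | Measured by: beta-gal luminescence | Read-out basis: APJ–arrestin association signal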
# CXCR6 block: CXCR6 receptor inhibitors, primary screen, cell-based, beta-arrestin, luminescence, CHO-K1 PathHunter, 1536-well. 360,000 compounds, 0.36% hits. inhibition, % at 20 µM; in the data active means inhibition above about 34%, passing the limit was not always enough;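 further: antagonist mode with CXCL16 agonist at 10 nM final; 0% = 10 nM CXCL16 with DMSO and 100% = unstimulated wells without agonist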
# Target sequence (O00574 whole entry, looked up): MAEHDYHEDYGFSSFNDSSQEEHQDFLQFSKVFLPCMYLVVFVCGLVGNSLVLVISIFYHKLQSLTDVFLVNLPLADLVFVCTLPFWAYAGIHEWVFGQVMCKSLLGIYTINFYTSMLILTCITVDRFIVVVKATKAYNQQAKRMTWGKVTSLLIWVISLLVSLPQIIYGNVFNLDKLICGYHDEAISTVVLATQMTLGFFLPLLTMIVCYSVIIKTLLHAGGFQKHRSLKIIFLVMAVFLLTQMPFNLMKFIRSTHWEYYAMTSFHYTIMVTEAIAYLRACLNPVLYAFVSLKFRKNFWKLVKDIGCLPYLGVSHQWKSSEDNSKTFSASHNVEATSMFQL
# CCR6 antag: CCR6 receptor antagonists, primary screen, cell-based, CHO-K1, luminescence, beta-arrestin, uHTS | CHO-K1 CCR6 PathHunter beta-arrestin, CCL20-stimulated | inhibition, % at 20 µM | 340,000 compounds, 0.49% hits | AID 493098, 2011;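 active means compounds whose inhibition of the agonist-driven luminescence signal at 20 µM reaches about 50%, limit read from the data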;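 further: cells stimulated with CCL20 at 14 nM final; plate controls were DMSO with CCL20 for no effect and DMSO without agonist for full effect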
# Target sequence (P51684 whole entry, looked up): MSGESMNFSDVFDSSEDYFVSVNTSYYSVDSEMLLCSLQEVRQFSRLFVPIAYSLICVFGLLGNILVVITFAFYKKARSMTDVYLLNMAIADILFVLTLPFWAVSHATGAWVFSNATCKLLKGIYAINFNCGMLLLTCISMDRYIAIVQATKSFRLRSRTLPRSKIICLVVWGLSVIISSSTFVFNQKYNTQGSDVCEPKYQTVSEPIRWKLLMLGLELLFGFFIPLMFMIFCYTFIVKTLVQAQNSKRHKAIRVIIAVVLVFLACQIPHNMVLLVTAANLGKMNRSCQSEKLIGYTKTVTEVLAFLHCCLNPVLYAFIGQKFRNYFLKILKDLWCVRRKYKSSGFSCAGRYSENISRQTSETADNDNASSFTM
# APJ antagonist: antagonists of human apelin receptor APJ, primary screen, CHO-K1 cells, beta-arrestin complementation, luminescence; P35414; 330,000 compounds, 0.32% hits; inhibition, % at 20 µM; AID 2521, 2010;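 active means inhibition above about 40% at 20 µM, limit read from the data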;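 further: cells challenged with 10 nM apelin-13 agonist together with compound; plate controls were apelin-13 plus DMSO wells for no effect and DMSO wells lacking apelin-13 for full effect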
# m5-HT2A agonist: mouse Htr2a agonists via beta-arrestin recruitment, primary screen, cell-based, luminescence; 5-hydroxytryptamine receptor 2A (Mus musculus), P35363; CHO-K1 mHTR2A beta-arrestin complementation; percent of 30 µM serotonin response; AID 624169, 2012; 360,000 compounds, 0.66% hits; activation, % at 7.6 µM;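 active means activation above a run cutoff, the mean activation of all tested compounds plus 3 SD, cut at about 14% in these data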;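 further: 0% = plate median of compound wells and 100% = 30 µM serotonin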
# EBI2 block: EBI2 receptor antagonists, beta-arrestin recruitment, primary screen, cell-based, luminescence, 7a,25-OHC stimulation, uHTS. G-protein coupled receptor 183 (Homo sapiens), P32249. 7a,25-OHC stimulated. inhibition, % at 5 µM. 360,000 compounds, 0.81% hits. AID 651636, 2012; in the data active means inhibition above about 38%;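 further: enzyme fragment complementation signal reports receptor beta-arrestin coupling in cells; 0% = agonist plus DMSO wells and 100% = wells without agonist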
# EBI2 antag conf: EBI2 antagonist hit retest, beta-arrestin, confirmation, cell-based, single concentration, luminescence, 7a,25-OHC stimulation | inhibition, % at 5 µM | AID 651997, 2013 | 2,400 compounds, 29% hits | shares compounds with EBI2 block | 7a,25-OHC antagonism;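 active means inhibition of at least 50%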
# EBI2 agonist: EBI2 agonist activity of antagonist hits, confirmation, counter-screen for EBI2 antagonist project, cell-based, single concentration, agonist mode, luminescence. shares compounds with EBI2 block. EBI2-expressing cells, 60 min; 0% vehicle, 100% 7α,25-dihydroxycholesterol control. activation, % at 5 µM. 2,400 tested, under 10 active. AID 652000, 2013;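 active means activation of at least 50%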
# bGal cs: E. coli beta-galactosidase enzyme inhibition, confirmation, counter-screen for EBI2 antagonist project, biochemical, luminescence, single concentration. shares compounds with EBI2 block. 2,400 compounds, 1% hits. purified beta-galactosidase, luminescent Galacton Star, 15 min. inhibition, % at 5 µM;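 active means replicate-average signal at least 3 plate SD below neutral wells, shown as high inhibition, flagging enzyme-inhibiting false positives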;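 further: 0% = DMSO wells with enzyme and 100% = wells lacking enzyme; higher means stronger loss of beta-gal luminescence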
# * hit, by the source's call; . = no result given. Most compounds without a hit are left out; they make up all but 2.1% or so of the library.
SMILES,APJ agonist,CXCR6 block,CCR6 antag,APJ antagonist,m5-HT2A agonist,EBI2 block,EBI2 antag conf,EBI2 agonist,bGal cs
COc1ccc(NC(=O)c2csc(Cc3ccccc3)n2)cc1,2.8,-13.2,13.1,9.2,1.7,40.2*,35.2,0.2,-17.2
CCC(C)(C)C1CCC2(CC1)NC(=O)N(CC(=O)Nc1nc(-c3ccc(C)cc3)cs1)C2=O (configuration not stated),-0.6,1.1,22.5,9.2,0.1,42.9*,12.9,1.7,4.5
COC(=O)[C@]12CCCCC=C1N(Cc1ccc3c(c1)OCO3)C(=O)[C@H](CC(=O)NCc1ccc(OC)c(OC)c1)C2,.,.,.,.,-2.8,8.8,.,.,.
CCOc1ccc(NC(=O)COC(=O)Cn2cnc3ccccc32)cc1,-4.7,3.3,9.1,7.4,-6.4,3.2,.,.,.
O[C@@H](CNC[C@H](O)c1ccccc1)c1ccccc1,-2.4,-5.3,2.2,2.8,1.0,-4.0,.,.,.
Cc1ccc(OCCNC(=O)c2cc(C(=O)NCCOc3ccc(C)cc3)cc([N+](=O)[O-])c2)cc1,2.0,4.5,1.7,-20.9,-4.8,47.2*,30.2,-0.9,-20.0
CCOC(=O)C1CCCCN1C(=O)c1ccc2nc(Cc3ccc(OC)cc3)oc2c1 (configuration not stated),-5.2,1.8,9.5,-11.4,-6.5,61.1*,49.0,0.2,3.2
C=C(C)c1cccc(C(C)(C)NC(=O)Nc2ncccn2)c1,6.1,4.8,13.5,-1.8,-4.8,-1.7,.,.,.
O=C(/C=C1\OCc2cc(OCc3ccccc3)ccc21)OCc1ccccc1,.,.,.,.,-2.3,45.6*,32.1,-0.5,-15.1
C=CC[C@]12CC=CC(=O)[C@@]1(O)O[C@H](c1ccc(OC)c(OC)c1)[C@H]2C,-0.8,-5.7,-3.6,12.7,6.7,15.6,.,.,.
Cc1ccn(CC(=O)N2CCCC(N3CCN(Cc4ccc5c(c4)OCO5)CC3)C2)n1 (configuration not stated),-2.6,12.8,2.7,-1.1,6.9,-4.7,.,.,.
CC(C)c1cccc(C(C)C)c1NC(=O)CCN1C(=O)NC2(CCCC2)C1=O,-2.5,-29.1,10.9,11.1,-4.4,-1.6,.,.,.
CN(Cc1ccccc1)C(=O)c1[nH]cnc1C(=O)Nc1ccc(Br)cc1F,.,11.1,.,.,0.8,-5.6,.,.,.
C#CCN(C[C@@H]1[C@@H](OC(=O)NCc2ccc(OC)c(OC)c2)[C@@H](OC(=O)NCc2ccc(OC)c(OC)c2)CN(C(=O)OC(C)C)N1C(=O)OC(C)C)S(=O)(=O)c1ccc(C)cc1,.,-8.7,.,.,-4.5,11.5,.,.,.
COc1ccccc1N1CCN(C(=O)/C=C/c2cccs2)CC1,-4.0,-8.2,-9.9,-0.2,-2.8,47.6*,41.4,1.9,1.4
O=C(CN1CCN(c2ccccn2)CC1)Nc1ccccc1,-1.4,4.2,-6.3,2.3,9.8,-3.5,.,.,.
CCCN1C(=O)CC(Sc2ncccc2C(=O)O)C1=O (configuration not stated),-1.7,-3.5,1.4,11.9,-0.9,-29.0,.,.,.
C=C(C)C1CC=C(CN2CC(C)OC(C)C2)CC1 (configuration not stated),-5.5,-10.8,-6.4,-1.7,1.3,-10.4,.,.,.
COc1ccc(C(=O)Nc2cccc([N+](=O)[O-])c2)cc1Br,6.6,-7.4,1.1,-12.2,-2.2,9.1,.,.,.
COc1ccc(NC(=O)CC23CC4CC(CC(Br)(C4)C2)C3)c(OC)c1,-0.7,7.6,19.3,15.8,6.1,-3.9,.,.,.
N#Cc1ccccc1NC(=O)CSc1cn[nH]n1,-1.5,-6.0,4.8,-3.1,-6.1,-3.8,.,.,.
COc1ccc(NC(=O)CSc2nnc(Cc3cccn3C)n2-c2ccc(C)cc2)cc1OC,-1.5,-4.2,-6.7,16.9,0.5,-8.3,.,.,.
COc1ccc(CCNC(=O)c2cccc(C(=O)NCCc3ccc(OC)cc3)n2)cc1,5.6,10.2,9.7,7.0,-0.7,50.0*,38.4,-0.3,-23.4
Nc1c(Cl)ncnc1N/N=C/c1ccc2ccccc2n1,.,53.4*,83.7*,.,-7.4,62.2*,83.6*,-2.5,11.2
Cc1cccc(CN2CCN(C3CN(C4CCCCC4)S(=O)(=O)C3)CC2)c1 (configuration not stated),.,-5.8,.,.,2.8,-13.4,.,.,.
SMILES,APJ agonist,CXCR6 block,CCR6 antag,APJ antagonist,m5-HT2A agonist,EBI2 block,EBI2 antag conf,EBI2 agonist,bGal cs
Cc1ccc(OCCNC(=O)CCNS(=O)(=O)c2ccc3ccccc3c2)cc1,-2.0,-12.8,2.5,-6.4,-6.5,47.5*,4.7,-0.8,-9.8
CCOc1ccccc1CN(Cc1ccco1)S(=O)(=O)c1ccc(-n2cnnn2)c(OC)c1,.,14.4,23.2,.,-9.3,49.0*,14.3,0.2,6.9
O=C(COc1ccc(Br)cc1)N1CCN(c2ccc([N+](=O)[O-])c(N3CCCCC3)c2)CC1,1.2,13.5,15.3,7.9,5.1,77.0*,56.7*,-1.2,8.8
CCc1nc2ccc(C(=O)NCCOc3ccc(OC)cc3)cn2c1N(C)Cc1cccs1,.,11.4,.,.,-5.5,57.2*,39.8,0.1,-13.1
CSc1nc(C)cc(Oc2ccc(=O)n(C)n2)n1,-1.2,0.7,1.4,13.7,-0.7,1.0,.,.,.
COC(=O)[C@@]1(Cc2ccc(OC)cc2)[C@@H]2C(=CC(=O)[C@H]2CC(=O)C(=O)N2CCCC2)CN1C(=O)c1ccccc1,2.5,1.0,17.2,3.9,0.1,47.4*,61.2*,0.5,2.4
O=c1c(C(c2ccc(F)cc2)c2c(O)nc3n(c2=O)CCS3)c(O)nc2n1CCS2,1.2,4.3,2.6,5.8,1.1,4.5,.,.,.
O=C(COc1ccc2ccccc2c1)N1CCN(C(=O)c2cccnc2)CC1,2.2,-3.9,4.7,1.5,5.4,78.5*,63.6*,-0.5,-15.9
Cn1cccc1Cc1nnc(SCC(=O)NCCc2ccccc2)n1C,-2.3,-4.9,-4.6,2.0,6.0,-6.1,.,.,.
COc1ccc(NC(=O)c2ccc3c(c2)C(=O)N(Cc2cccnc2)C3=O)cc1,-3.7,3.6,-11.8,12.8,2.2,53.3*,22.9,2.0,6.4

# High-throughput results deposited in PubChem by several laboratories.
